The array DNA melting data of Ke et al. (doi:10.1101/2024.01.08.574731)

Columns and labels:
[1] = melting temperature; fluorescence melt of hairpins on a sequencing array, two-state fit, raised by 9.35 °C to match UV melts; conditions: sodium 0.088 M
Method in brief: (§1)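 To match UV melts, fitted temperatures were raised by 9.35 °C. These fits were bootstrapped two-state models that gave melting temperature and folding enthalpy, combined by inverse variance over four replicates. The input was normalised Cy3 fluorescence of library hairpins with annealed Cy3 and quencher oligos on a sequenced MiSeq flow cell, imaged in 50 mM Na-HEPES pH 8.0, 25 mM NaCl in 2.5 °C steps up to 60 °C.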

[2] = folding enthalpy; higher = less favourable; fluorescence melt of hairpins on a sequencing array, two-state fit; conditions: sodium 0.088 M
Method in brief: as §1

Sequence	Tm [1]	folding enthalpy [2]
GATCGATCATCGATC ((((((...))))))	50.5 °C	-33.2 kcal/mol
GATCGATCCTTCGATC ((((((....))))))	55.5 °C	-45.3 kcal/mol
GATCGATCTCTCGATC ((((((....))))))	51.4 °C	-41.2 kcal/mol
GATCGATTACTCGATC ((((((....))))))	51 °C	-47.6 kcal/mol
GATCGATTCTCGATC ((((((...))))))	53.3 °C	-38.8 kcal/mol
GATCGATTGGTCGATC ((((((....))))))	53.2 °C	-37.6 kcal/mol
GATCGCAATCGCGATC ((((((....))))))	67.9 °C	-32.2 kcal/mol
GATCGCACACGCGATC ((((((....))))))	68.2 °C	-38 kcal/mol
GATCGCACGGGCGATC ((((((....))))))	67.1 °C	-30.9 kcal/mol
GATCGCACTCGCGATC ((((((....))))))	68.4 °C	-34.7 kcal/mol
GATCGCAGGCGCGATC ((((((....))))))	68.3 °C	-35.1 kcal/mol
GATCGCATAAGCGATC ((((((....))))))	69.2 °C	-32.5 kcal/mol
GATCGCCAACGCGATC ((((((....))))))	62.9 °C	-36.6 kcal/mol
GATCGCCACAGCGATC ((((((....))))))	68.8 °C	-38.2 kcal/mol
GATCGCCAGAGCGATC ((((((....))))))	68.3 °C	-37.6 kcal/mol
GATCGCCAGGGCGATC ((((((....))))))	68.3 °C	-31 kcal/mol
GATCGCCATTGCGATC ((((((....))))))	67.5 °C	-38 kcal/mol
GATCGCCCAGGCGATC ((((((....))))))	68.2 °C	-25.1 kcal/mol
GATCGCCCCAGCGATC ((((((....))))))	68.5 °C	-33.5 kcal/mol
GATCGCCCGAGCGATC ((((((....))))))	67.5 °C	-37.4 kcal/mol
GATCGCCGAAAGGCTATC (((.(((....))).)))	42.1 °C	-20.4 kcal/mol
GATCGCCGAGCGATC ((((((...))))))	67.3 °C	-32.5 kcal/mol
GATCGCCGGAGCGATC ((((((....))))))	68.9 °C	-31.6 kcal/mol
GATCGCCGGCGCGATC ((((((....))))))	61.1 °C	-34.1 kcal/mol

Sequence	Tm [1]	folding enthalpy [2]
GATCGCCGGGCGATC ((((((...))))))	67.8 °C	-31.1 kcal/mol
GATCGCCGTAGCGATC ((((((....))))))	69.2 °C	-45 kcal/mol
GATCGCCTATGCGATC ((((((....))))))	68.1 °C	-31.6 kcal/mol
GATCGCCTCTGCGATC ((((((....))))))	66.5 °C	-37 kcal/mol
GATCGCCTGTGCGATC ((((((....))))))	66.8 °C	-36.7 kcal/mol
GATCGCGAAAGCGCATC ((((((....))).)))	51.4 °C	-15.3 kcal/mol
GATCGCGAAAGCGGAATC ((((((....)))..)))	34.8 °C	-10.9 kcal/mol
GATCGCGAGGGCGATC ((((((....))))))	68 °C	-38 kcal/mol
GATCGCTCACGCGATC ((((((....))))))	67.8 °C	-41.2 kcal/mol
GATCGCTCCCGCGATC ((((((....))))))	67.8 °C	-34.3 kcal/mol
GATCGCTCCGGCGATC ((((((....))))))	68.4 °C	-39.2 kcal/mol
GATCGCTCTGCGATC ((((((...))))))	68.5 °C	-41.8 kcal/mol
GATCGCTGACGCGATC ((((((....))))))	66.7 °C	-36.5 kcal/mol
GATCGCTGCGGCGATC ((((((....))))))	68.9 °C	-38.9 kcal/mol
GATCGCTGGTGCGATC ((((((....))))))	68.6 °C	-34.2 kcal/mol
GATCGCTTCTGCGATC ((((((....))))))	68.3 °C	-42.3 kcal/mol
GATCGCTTTCGCGATC ((((((....))))))	67.4 °C	-38.4 kcal/mol
GATCGGAAACCCGATC ((((((....))))))	53.9 °C	-34.6 kcal/mol
GATCGGAACCCGATC ((((((...))))))	54 °C	-44 kcal/mol
GATCGGAACGCCGATC ((((((....))))))	54.7 °C	-41.2 kcal/mol
GATCGGACAACCGATC ((((((....))))))	53.5 °C	-34.7 kcal/mol
GATCGGACGCCGATC ((((((...))))))	53.6 °C	-37.4 kcal/mol
GATCGGAGCACCGATC ((((((....))))))	57.4 °C	-34.3 kcal/mol
GATCGGAGGCCCGATC ((((((....))))))	56.4 °C	-34.1 kcal/mol

Sequence	Tm [1]	folding enthalpy [2]
GATCGGAGTGCCGATC ((((((....))))))	57 °C	-30.2 kcal/mol
GATCGGAGTTCCGATC ((((((....))))))	56.7 °C	-37.8 kcal/mol
GATCGGATACCCGATC ((((((....))))))	56.6 °C	-40.3 kcal/mol
GATCGGATAGCCGATC ((((((....))))))	55.4 °C	-29.6 kcal/mol
GATCGGATGCCCGATC ((((((....))))))	55.5 °C	-27 kcal/mol
GATCGGATTACCGATC ((((((....))))))	58.2 °C	-38.7 kcal/mol
GATCGGCAACCGATC ((((((...))))))	54.6 °C	-36.7 kcal/mol
GATCGGCCGCCGATC ((((((...))))))	55.7 °C	-36.6 kcal/mol
GATCGGCGAAAGCCCATC (((.(((....))).)))	36.4 °C	-11.2 kcal/mol
GATCGGCGAACCGATC ((((((....))))))	56.2 °C	-38.2 kcal/mol
GATCGGCTGCCCGATC ((((((....))))))	56.2 °C	-31.2 kcal/mol
GATCGGCTGGCCGATC ((((((....))))))	68.3 °C	-38.2 kcal/mol
GATCGGGACCCCGATC ((((((....))))))	62.4 °C	-39.4 kcal/mol
GATCGGGCCTCCGATC ((((((....))))))	59.7 °C	-36.6 kcal/mol
GATCGGGCTACCGATC ((((((....))))))	67.7 °C	-36.7 kcal/mol
GATCGGGGAAACCCGGTC ((.((((....)))).))	53.8 °C	-26.8 kcal/mol
GATCGGGGAACCGATC ((((((....))))))	65.3 °C	-34.1 kcal/mol
GATCGGGGTACCGATC ((((((....))))))	65.7 °C	-34.5 kcal/mol
GATCGGGTCACCGATC ((((((....))))))	67.4 °C	-36.4 kcal/mol
GATCGGGTCCCGATC ((((((...))))))	56.7 °C	-46.5 kcal/mol
GATCGGGTCGCCGATC ((((((....))))))	65.3 °C	-7.84 kcal/mol
GATCGGGTGACCGATC ((((((....))))))	67 °C	-36.4 kcal/mol
GATCGGGTGCCGATC ((((((...))))))	55.2 °C	-49.1 kcal/mol
GATCGGGTTGCCGATC ((((((....))))))	57.7 °C	-31.1 kcal/mol

Sequence	Tm [1]	folding enthalpy [2]
GATCGGTAATCCGATC ((((((....))))))	57.3 °C	-40.8 kcal/mol
GATCGGTAGCCCGATC ((((((....))))))	56.3 °C	-30.1 kcal/mol
GATCGGTCACCGATC ((((((...))))))	55.8 °C	-36.2 kcal/mol
GATCGGTCTTCCGATC ((((((....))))))	58.9 °C	-37.2 kcal/mol
GATCGGTGAACCGATC ((((((....))))))	61 °C	-43.4 kcal/mol
GATCGGTGATCCGATC ((((((....))))))	56.8 °C	-41.2 kcal/mol
GATCGGTGTCCCGATC ((((((....))))))	58.4 °C	-38.3 kcal/mol
GATCGGTTACCCGATC ((((((....))))))	57.3 °C	-41.4 kcal/mol
GATCGGTTAGCCGATC ((((((....))))))	58.6 °C	-46.4 kcal/mol
GATCGGTTTGCCGATC ((((((....))))))	61.6 °C	-47.9 kcal/mol
GATCGTAAACACGATC ((((((....))))))	52 °C	-36.9 kcal/mol
GATCGTAACACGATC ((((((...))))))	57.5 °C	-37.4 kcal/mol
GATCGTAACGACGATC ((((((....))))))	54.9 °C	-34.8 kcal/mol
GATCGTAACTACGATC ((((((....))))))	56 °C	-41.6 kcal/mol
GATCGTACAAACGATC ((((((....))))))	52.6 °C	-40.2 kcal/mol
GATCGTACTAACGATC ((((((....))))))	54.8 °C	-39.1 kcal/mol
GATCGTAGACACGATC ((((((....))))))	54.2 °C	-39.8 kcal/mol
GATCGTAGATACGATC ((((((....))))))	55.1 °C	-32.3 kcal/mol
GATCGTAGCACGATC ((((((...))))))	56.5 °C	-34.8 kcal/mol
GATCGTAGGAACGATC ((((((....))))))	52.4 °C	-30.9 kcal/mol
GATCGTAGGCACGATC ((((((....))))))	54.2 °C	-37 kcal/mol
GATCGTAGGGACGATC ((((((....))))))	56 °C	-31.6 kcal/mol
GATCGTAGTACGATC ((((((...))))))	54.7 °C	-29.6 kcal/mol
GATCGTCAAACGATC ((((((...))))))	52.1 °C	-31.7 kcal/mol
